According to PubChem BioAssay:
Activity calls are given as the source filed them.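 Rule for the calls, unless noted: active = GFP response above 150% of the DMSO level; inconclusive = fewer than 70 events counted for a yeast strain; inactive = the rest.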

Columns and labels:
[1] = RPL19A-GFP modulators, yeast TOR pathway, confirmation, cell-based, S. cerevisiae, flow cytometry, cherry picks, mother/daughter gates (AID 2270;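 active = GFP response below 50% of the DMSO control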); conditions: S. cerevisiae RPL19A-GFP strain, 3 h, at 10 µM, stronger effect = lower value, 100 = same GFP as DMSO wells
[2] = LAP4-GFP expression modulators in yeast, confirmation, cell-based, cherry picks, flow cytometry, mother/daughter gates (AID 2271;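 active = GFP response above 150% of the DMSO control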;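 note: ratio of sample to DMSO plate mean so 100% equals DMSO level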); conditions: S. cerevisiae LAP4-GFP strain, 3 h, at 10 µM, stronger effect = higher value, 100 means same as DMSO control
Method in brief: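 Material: Alexa Fluor 633-labelled Saccharomyces cerevisiae GFP-fusion strain, single-plex | Amount: Yeast cells seeded at OD600 of 0.2 | Buffer or medium: SC growth medium | Schedule: 3 h exposure, 30 °C | Measured by: HT flow cytometry, GFP fluorescence channel | Evaluation: % GFP response vs DMSO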

[3] = modulators of MEP2-GFP levels in yeast, confirmation, S. cerevisiae, flow cytometry GFP, cherry picks (AID 2272;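 active = GFP response above 150% of the DMSO control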;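 note: ratio of well signal to plate DMSO mean so 100% equals DMSO level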); conditions: S. cerevisiae MEP2-GFP strain, 3 h, at 10 µM, stronger effect = higher value
[4] = AGP1-GFP expression modulators, hit retest, confirmation, cell-based, flow cytometry, S. cerevisiae, cherry picks (AID 2273);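 note: median GFP channel fluorescence over the whole cell population gate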; conditions: S. cerevisiae AGP1-GFP strain, 3 h, at 10 µM
[5] = modulators of CIT2-GFP expression in yeast, confirmation, S. cerevisiae, GFP fusion, cherry picks, mother/daughter gates (AID 2274); conditions: S. cerevisiae CIT2-GFP strain, flow cytometry, 3 h, at 10 µM, stronger effect = higher value
[6] = measured here: daughter cell gate
[7] = measured here: mother cell gate
[8] = measured here: daughter cell gate response
[9] = measured here: mother cell gate response

| SMILES | GFP response vs DMSO [1] | GFP response vs DMSO [1, 6] [%] | GFP response vs DMSO [1, 7] [%] | GFP response relative to DMSO [2] | GFP response relative to DMSO [2, 8] [%] | GFP response relative to DMSO [2, 9] [%] | GFP response vs DMSO [3] | GFP response, % of DMSO [4] | GFP response, % of DMSO [5] | GFP response, % of DMSO [5, 6] [%] | GFP response, % of DMSO [5, 7] [%] |
| --- | --- | --- | --- | --- | --- | --- | --- | --- | --- | --- | --- |
| O=C(c1cc(-c2cccc(Cl)c2)on1)N1CCc2ccccc2C1 | 99.2% (inactive) | 100 | 99.5 | 95.7% (inactive) | 95.9 | 95.2 | 99% (inactive) | 104% (inactive) | 97.3% (inactive) | 97.4 | 96.8 |
| CCOC(=O)COc1c(Cl)cc(/C=C2\N=C(C)OC2=O)cc1OC | 105% (inactive) | 105 | 103 | 109% (inactive) | 108 | 113 | 104% (inactive) | 98.9% (inactive) | 103% (inactive) | 105 | 99.8 |
| Cc1cccc(NC(=O)c2nc(S(=O)(=O)Cc3ccccc3)ncc2Cl)c1 | 93.1% (inactive) | 92.7 | 91.4 | 136% (inactive) | 128 | 137 | 108% (inactive) | 116% (inactive) | 93.1% (inactive) | 88.7 | 90.4 |
| CC(=O)c1sc2nc(C)c3c(c2c1N)CCCC3 | 89.4% (inactive) | 88.5 | 89.3 | 111% (inactive) | 104 | 115 | 101% (inactive) | 98.2% (inactive) | 91.7% (inactive) | 88.7 | 92.6 |
| COc1cccc2c1Oc1ncccc1N(C(=O)CCC(=O)NCc1ccc(C)cc1)C2 | 101% (inactive) | 100 | 103 | 95.7% (inactive) | 94.2 | 96.2 | 99% (inactive) | 106% (inactive) | 98.8% (inactive) | 99.2 | 98.1 |
| COc1cccc(N=Cc2nc(-c3ccccc3)oc2OC(C)=O)c1 | 97.4% (inactive) | 96.1 | 98.7 | 108% (inactive) | 101 | 113 | 87.8% (inactive) | 87.5% (inactive) | 95.5% (inactive) | 95.4 | 95 |
| Cc1ccc(C)c(Cn2ncc3ccccc32)c1 | 95.8% (inactive) | 98.1 | 95.4 | 100% (inactive) | 97.5 | 104 | 106% (inactive) | 90.7% (inactive) | 94.4% (inactive) | 95.8 | 92.6 |
| COc1ccc(N2C(=O)C(Cl)=C(N(CCO)Cc3ccccc3)C2=O)cc1 | 101% (inactive) | 99.1 | 102 | 98.2% (inactive) | 99.1 | 99.4 | 101% (inactive) | 102% (inactive) | 100% (inactive) | 101 | 99.3 |
| CC(C)c1nnc(NC(=O)c2nc(S(=O)(=O)Cc3ccccc3F)ncc2Cl)s1 | 98.4% (inactive) | 97.8 | 99.2 | 108% (inactive) | 107 | 107 | 110% (inactive) | 101% (inactive) | 102% (inactive) | 102 | 100 |
| CCOC(=O)c1ccccc1NC(=O)c1c(O)c2ccccc2n(CC)c1=O | 95.6% (inactive) | 96.9 | 96.2 | 101% (inactive) | 102 | 98.3 | 102% (inactive) | 93.7% (inactive) | 98.3% (inactive) | 99.1 | 97.3 |
| COc1cccc(-c2nnc(NC(=O)c3ccc(S(=O)(=O)N4CCOCC4)cc3)o2)c1 | 97.6% (inactive) | 97.8 | 96.5 | 97.7% (inactive) | 99 | 97.4 | 101% (inactive) | 100% (inactive) | 100% (inactive) | 99.3 | 100 |
| Cc1ccc(S(=O)(=O)c2ncccc2N)cc1 | 99.4% (inactive) | 99.4 | 99 | 101% (inactive) | 101 | 98.3 | 100% (inactive) | 102% (inactive) | 101% (inactive) | 101 | 99.7 |
| c1ccc(-c2cccc(-c3ccccn3)n2)nc1 | 92.9% (inactive) | 82.8 | 96.9 | 258% (active) | 210 | 268 | 106% (inactive) | 89% (inactive) | 97.8% (inactive) | 87.2 | 100 |
| O=C1CC(SCc2nc3ccccc3[nH]2)C(=O)N1c1cccc(F)c1 (stereo unspecified) | 98.7% (inactive) | 99.3 | 97.5 | 104% (inactive) | 105 | 105 | 99.3% (inactive) | 102% (inactive) | 103% (inactive) | 103 | 103 |
| C/C(=N\NC(=O)c1ccc(Br)cc1)c1ccccc1 | 98% (inactive) | 97.9 | 98 | 97.9% (inactive) | 99.2 | 98.3 | 102% (inactive) | 94.3% (inactive) | 99.7% (inactive) | 99.1 | 98.5 |
| COc1ccc(OC)c(S(=O)(=O)ON2C(=O)c3ccccc3C2=O)c1 | 105% (inactive) | 98.3 | 93.8 | 156% (active) | 157 | 158 | 114% (inactive) | 96.9% (inactive) | 102% (inactive) | 119 | 87.5 |
